Test results reported in ChEMBL document CHEMBL4376840, “Application of Fluorine- and Nitrogen-Walk Approaches: Defining the Structural and Functional Diversity of 2-Phenylindole Class of Cannabinoid 1 Receptor Positive Allosteric Modulators” (J Med Chem, 2020).

Columns and labels:
Cannabinoid receptor 1 [1] = target: T1, Cannabinoid receptor 1 (Homo sapiens, UniProt P21554); assay: Positive allosteric modulatory activity at human CB1R expressed in CHO-K1 cells assessed as increase in CP55940-induced inhibition of forskolin-stimulated cAMP production after 30 mins in presence of CP55940 at EC20 concentration by hit-hunter cAMP assay; type: functional, cell-based
T1 sequence (P21554 whole entry): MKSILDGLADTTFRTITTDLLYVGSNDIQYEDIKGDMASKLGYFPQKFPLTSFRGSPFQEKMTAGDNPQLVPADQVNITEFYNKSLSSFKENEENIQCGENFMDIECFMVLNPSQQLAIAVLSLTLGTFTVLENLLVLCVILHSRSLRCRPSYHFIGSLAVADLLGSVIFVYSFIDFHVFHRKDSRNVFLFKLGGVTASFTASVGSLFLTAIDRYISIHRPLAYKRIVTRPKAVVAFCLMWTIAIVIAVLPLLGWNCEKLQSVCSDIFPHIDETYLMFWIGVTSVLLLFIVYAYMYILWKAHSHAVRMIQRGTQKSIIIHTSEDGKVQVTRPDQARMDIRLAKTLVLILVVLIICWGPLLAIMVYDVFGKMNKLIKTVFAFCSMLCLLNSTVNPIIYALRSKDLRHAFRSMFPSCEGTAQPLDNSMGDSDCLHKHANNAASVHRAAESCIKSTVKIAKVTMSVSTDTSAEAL
How it was run: (§1)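 Read-out was chemiluminescent cAMP detection, fit with a variable-slope 4-parameter regression. n = 1–3 independent experiments in duplicate.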

Cannabinoid receptor 1 [2] = target: T1, Cannabinoid receptor 1; assay: Positive allosteric modulatory activity at human CB1R expressed in CHO-K1 cells assessed as increase in CP55940-induced inhibition of forskolin-stimulated cAMP production after 30 mins in presence of CP55940 at EC20 concentration by hit-hunter cAMP assay relative to control; type: functional, cell-based; how it was run: as §1
Cannabinoid receptor 1 [3] = target: T1, Cannabinoid receptor 1; assay: Positive allosteric modulatory activity at human CB1R expressed in CHO-K1 cells assessed as increase in CP55940-induced beta-arrestin2 recruitment after 90 mins in presence of CP55940 at EC20 concentration by pathhunter beta-arrestin assay; type: cell-based
How it was run: (§2)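 Read-out was chemiluminescent β-arrestin2 recruitment, fit with a 4-parameter regression. n = 1–3 independent experiments in duplicate.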

Cannabinoid receptor 1 [4] = target: T1, Cannabinoid receptor 1; assay: Positive allosteric modulatory activity at human CB1R expressed in CHO-K1 cells assessed as increase in CP55940-induced beta-arrestin2 recruitment after 90 mins in presence of CP55940 at EC20 concentration by pathhunter beta-arrestin assay relative to control; type: cell-based; how it was run: as §2
[5] = buffer, pH 7.4, 24 h
Cannabinoid receptor 1 [6] = target: T1, Cannabinoid receptor 1; assay: Agonist activity at human CB1 receptor expressed in CHO cell membranes assessed as increase in G-protein coupling by measuring [35S]GTPgammaS binding after 90 mins in presence of [35S]GTPgammaS by liquid scintillation analysis relative to control; type: functional
How it was run: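 [35S]GTPγS binding to G protein in membranes from CHO cells stably expressing human CB1R, with test compound given alone. Data fit to a variable-slope 4-parameter nonlinear regression. n = 4–6 independent experiments in duplicate.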

Cannabinoid receptor 1 [7] = target: T1, Cannabinoid receptor 1; assay: Allosteric agonist activity at human CB1R expressed in CHO-K1 cells assessed as inhibition of forskolin-induced cAMP accumulation by measuring cAMP accumulation at minimal level at higher concentrations after 90 mins by hit-hunter cAMP assay relative to forskolin; type: functional, cell-based
How it was run: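 HitHunter CHO-K1 hCB1R cells (20,000/well) were held overnight in Opti-MEM with 1% FBS. They were then co-treated at 37°C with 10 μM forskolin plus compound alone (0.10 nM – 10 μM) for 90 min. Chemiluminescent cAMP detection followed (two 60-min room-temperature steps). Data as % forskolin, variable-slope 4-parameter fit; Emin is the lower plateau. n ≥ 6, triplicate.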

Cannabinoid receptor 1 [8] = target: T1, Cannabinoid receptor 1; assay: Positive allosteric modulatory activity at human CB1R expressed in CHO-K1 cells assessed as increase in CP55940-induced inhibition of forskolin-induced cAMP accumulation by measuring cAMP accumulation at minimal level at higher concentration after 90 mins in presence of 100 nM CP55940 by hit-hunter cAMP assay relative to forskolin; type: functional, cell-based
How it was run: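 Uses the HitHunter CHO-K1 hCB1R cAMP set-up above. […] Data normalized to % forskolin, 4-parameter fit. n ≥ 6, triplicate.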

Cannabinoid receptor 1 [9] = target: T1, Cannabinoid receptor 1; assay: Allosteric agonist activity at human CB1R expressed in CHO-K1 cells assessed as increase in beta arrestin2 recruitment after 90 mins by pathhunter beta-arrestin assay relative to CP55940; type: cell-based
How it was run: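 PathHunter CHO-K1 hCB1R cells (20,000/well) were held overnight in Opti-MEM with 1% FBS. Compound alone (0.10 nM – 10 μM) was given at 37°C for 90 min, then detection solution for 60 min at room temperature and chemiluminescence was read.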

Cannabinoid receptor 1 [10] = target: T1, Cannabinoid receptor 1; assay: Positive allosteric modulatory activity at human CB1R expressed in CHO-K1 cells assessed as maximal increase in CP55940-induced beta arrestin2 recruitment after 90 mins in presence of 100 nM CP55940 by pathhunter beta-arrestin assay relative to CP55940; type: cell-based
[11] = target: Cannabinoid receptor 1 (Rattus norvegicus) (UniProt P20272); assay: Positive allosteric modulatory activity at N-terminal GFP-tagged rat CB1R receptor expressed in HEK293 cells assessed as downward shift in CP55940 dependent concentration response curve for inhibition of forskolin-induced cAMP accumulation after 30 mins by TR-FRET assay; type: functional, cell-based
Chain of Cannabinoid receptor 1 (Rattus norvegicus) (P20272 whole entry): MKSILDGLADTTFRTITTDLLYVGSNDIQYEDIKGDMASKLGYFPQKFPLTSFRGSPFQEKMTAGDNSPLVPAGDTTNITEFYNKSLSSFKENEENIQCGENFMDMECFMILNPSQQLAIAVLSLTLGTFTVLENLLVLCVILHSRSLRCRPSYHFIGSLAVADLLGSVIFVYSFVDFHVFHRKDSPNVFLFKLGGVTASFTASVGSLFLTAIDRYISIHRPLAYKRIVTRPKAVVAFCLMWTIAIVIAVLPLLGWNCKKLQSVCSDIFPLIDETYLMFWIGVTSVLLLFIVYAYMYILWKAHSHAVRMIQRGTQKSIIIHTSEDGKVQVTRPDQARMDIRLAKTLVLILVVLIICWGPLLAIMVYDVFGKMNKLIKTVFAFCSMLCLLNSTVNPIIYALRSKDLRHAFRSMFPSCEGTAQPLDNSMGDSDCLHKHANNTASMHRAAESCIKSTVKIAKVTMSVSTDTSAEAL

[12] = target: Cannabinoid receptor 1 (Rattus norvegicus) (UniProt P20272); assay: Positive allosteric modulatory activity at N-terminal GFP-tagged rat CB1R receptor expressed in HEK293 cells assessed as leftward shift in CP55940 dependent concentration response curve for inhibition of forskolin-induced cAMP accumulation after 30 mins by TR-FRET assay; type: functional, cell-based
[13] = target: Cannabinoid receptor 1 (Rattus norvegicus) (UniProt P20272); assay: Allosteric agonist activity at N-terminal GFP-tagged rat CB1R expressed in HEK293 cells assessed as inhibition of forskolin-induced cAMP production by measuring cAMP accumulation at minimal level at higher concentrations after 30 min by TR-FRET assay relative to forskolin; type: functional, cell-based
How it was run: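 HEK293 cells stably expressing N-terminal GFP-tagged rat CB1R were trypsin-EDTA dissociated and resuspended in HBSS with 0.1% BSA and 0.5mM IBMX at 500 cells/well. Cells got 5μM forskolin plus compound (1 pM – 10 μM) alone for 30 min. 4-parameter fit; Emin is the lower plateau. n ≥ 3, triplicate.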

SMILES | EC50 (Cannabinoid receptor 1 [1]) [nM] | Emax (Cannabinoid receptor 1 [2]) [%] | EC50 (Cannabinoid receptor 1 [3]) [nM] | Emax (Cannabinoid receptor 1 [4]) [%] | Therm_solubility [5] [µM] | other results
O=[N+]([O-])CC(c1ccc(F)cc1)c1c(-c2cccc(F)c2)[nH]c2c(F)cccc12 (configuration not stated) | 230 | 110 | 1100 | 43 | – | –
O=[N+]([O-])CC(c1ccccc1)c1c(-c2ccccc2)[nH]c2cc(F)ccc12 (configuration not stated) | 110 | 120 | 1100 | 38 | – | –
O=[N+]([O-])CC(c1ccccc1)c1c(-c2ccccc2)[nH]c2cccc(F)c12 (configuration not stated) | 130 | 120 | 900 | 37 | – | –
O=[N+]([O-])CC(c1ccc(F)cc1)c1c(-c2ccccc2)[nH]c2cc(F)ccc12 (configuration not stated) | 1300 | 47 | 1100 | 32 | – | –
O=[N+]([O-])CC(c1cccnc1)c1c(-c2ccccc2)[nH]c2ccccc12 (configuration not stated) | 3100 | 170 | > 10000 | -8.1 | 1.1 | –
O=[N+]([O-])CC(c1ccc(F)cc1)c1c(-c2ccccc2)[nH]c2c(F)cccc12 (configuration not stated) | 270 | 121 | 700 | 27 | – | –
O=[N+]([O-])CC(c1ccccc1)c1c(-c2cccnc2)[nH]c2ccccc12 (configuration not stated) | 1100 | 150 | > 10000 | 9.2 | 4.9 | –
O=[N+]([O-])CC(c1ccccc1)c1c(-c2ccccc2)[nH]c2ccncc12 (configuration not stated) | > 10000 | 4 | > 10000 | 2.8 | 23.6 | –
O=[N+]([O-])CC(c1ccccc1)c1c(-c2ccncc2)[nH]c2ccccc12 (configuration not stated) | 3100 | 88 | 1600 | 19 | 2.1 | –
O=[N+]([O-])CC(c1ccccc1)c1c(-c2ccccc2F)[nH]c2ccccc12 (configuration not stated) | 1400 | 140 | 710 | 7 | – | –
O=[N+]([O-])CC(c1ccncc1)c1c(-c2ccccc2)[nH]c2ccccc12 (configuration not stated) | 510 | 110 | 4000 | 25 | 36.7 | –
O=[N+]([O-])CC(c1ccccc1F)c1c(-c2ccccc2)[nH]c2ccccc12 (configuration not stated) | 43 | 110 | 1060 | 63 | – | –
O=[N+]([O-])CC(c1ccccc1F)c1c(-c2ccccc2)[nH]c2cc(F)ccc12 (configuration not stated) | 58 | – | 1140 | – | – | –
O=[N+]([O-])CC(c1ccccc1)c1c(-c2ccccc2)[nH]c2cnccc12 (configuration not stated) | 450 | 5.2 | > 10000 | 5.1 | 6.8 | –
O=[N+]([O-])CC(c1ccccc1)c1c(-c2ccccc2)[nH]c2c(F)cccc12 (configuration not stated) | 22 | 120 | 750 | 45 | – | –
O=[N+]([O-])CC(c1ccccc1)c1c(-c2ccccc2)[nH]c2ccc(F)cc12 (configuration not stated) | 191 | 130 | 740 | 23 | – | –
O=[N+]([O-])CC(c1ccc(F)cc1)c1c(-c2cccc(F)c2)[nH]c2cc(F)ccc12 (configuration not stated) | 1150 | 91 | 2100 | 56 | – | –
O=[N+]([O-])CC(c1ccccc1)c1c(-c2ccccc2)[nH]c2ccccc12 (racemic) | – | – | – | 46 | – | Emax (Cannabinoid receptor 1 [6]): 28%; Emin (Cannabinoid receptor 1 [7]): 1.8%; Emin (Cannabinoid receptor 1 [8]): 21%; Emax (Cannabinoid receptor 1 [9]): 27%; Emax (Cannabinoid receptor 1 [10]): 72%; Activity [11]: Dose-dependent effect; Activity [12]: Dose-dependent effect
O=[N+]([O-])CC(c1ccccc1)c1c(-c2cccc(F)c2)[nH]c2ccccc12 (configuration not stated) | 80 | – | 1300 | – | – | –
O=[N+]([O-])CC(c1ccccc1)c1c(-c2ccccc2)[nH]c2cccnc12 (configuration not stated) | > 10000 | 81 | 1600 | 30 | 11.2 | –
O=[N+]([O-])CC(c1ccccc1F)c1c(-c2ccccc2)[nH]c2c(F)cccc12 (configuration not stated) | 21 | – | 680 | – | – | –
CCCCCCC(C)(C)c1ccc([C@@H]2C[C@H](O)CC[C@H]2CCCO)c(O)c1 | – | – | – | – | – | Emin [13]: 29%
O=[N+]([O-])CC(c1ccccc1)c1c(-c2ccc(F)cc2)[nH]c2ccccc12 (configuration not stated) | 1600 | 120 | > 10000 | -2.2 | – | –
O=[N+]([O-])CC(c1ccccn1)c1c(-c2ccccc2)[nH]c2ccccc12 (configuration not stated) | 260 | 130 | > 10000 | 5.8 | 2.8 | –
O=[N+]([O-])CC(c1ccc(F)cc1)c1c(-c2ccccc2)[nH]c2ccccc12 (configuration not stated) | 440 | 110 | > 10000 | 8 | – | –
O=[N+]([O-])CC(c1cccc(F)c1)c1c(-c2ccccc2)[nH]c2ccccc12 (configuration not stated) | 730 | 130 | 2500 | 19 | – | –
O=[N+]([O-])CC(c1ccccc1)c1c(-c2ccccc2)[nH]c2ncccc12 (configuration not stated) | 1100 | 39 | > 10000 | 7 | 159 | –
